Experimental data gathered from unrelated publications.
Target: Mitogen-activated protein kinase kinase kinase 3 (MAP3K3, Homo sapiens, UniProt Q99759)
Sequence (Q99759 1-626, as in one of the studies): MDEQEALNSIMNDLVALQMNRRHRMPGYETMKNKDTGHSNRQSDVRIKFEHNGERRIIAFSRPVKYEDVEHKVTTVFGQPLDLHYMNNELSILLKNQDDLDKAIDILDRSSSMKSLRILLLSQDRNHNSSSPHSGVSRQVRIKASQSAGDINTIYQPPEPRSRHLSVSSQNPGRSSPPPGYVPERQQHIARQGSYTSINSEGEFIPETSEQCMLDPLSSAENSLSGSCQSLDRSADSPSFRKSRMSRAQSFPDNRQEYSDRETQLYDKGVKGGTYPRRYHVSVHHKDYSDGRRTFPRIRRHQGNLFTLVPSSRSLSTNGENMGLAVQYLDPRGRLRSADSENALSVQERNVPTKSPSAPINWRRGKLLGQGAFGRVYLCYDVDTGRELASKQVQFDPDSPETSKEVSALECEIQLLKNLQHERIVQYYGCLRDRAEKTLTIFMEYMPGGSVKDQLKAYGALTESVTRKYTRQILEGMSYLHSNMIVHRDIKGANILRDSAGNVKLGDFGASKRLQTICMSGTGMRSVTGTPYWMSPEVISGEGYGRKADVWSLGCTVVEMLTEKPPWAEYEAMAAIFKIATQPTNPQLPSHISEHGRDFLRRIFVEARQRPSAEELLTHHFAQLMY

C[C@H]1CC[C@H](n2c3cnccc3c3cnc(Nc4ccc5c(n4)CCN(C(=O)CO)C5)nc32)CC1 — remaining binding (binding, competition with immobilised ligand; 1 µM): 81%
CO[C@@H]1[C@H](N(C)C(=O)c2ccccc2)C[C@H]2O[C@]1(C)n1c3ccccc3c3c4c(c5c6ccccc6n2c5c31)C(=O)NC4 — inhibition (enzyme activity, inhibitor; 1 µM): 86%
CN1CCN(C(=O)c2ccc(NC(=O)Nc3ccc(N(C)c4ccnc(Nc5ccc(CS(C)(=O)=O)cc5)n4)cc3)cc2)CC1 — remaining binding (binding, competition with immobilised ligand; 1 µM): 57%
CC(C)S(=O)(=O)c1ccc2nccc(Nc3ccc4sc(C5CCCC5)nc4c3)c2c1 — activity vs control (enzyme activity, inhibitor; 1 µM): 105%
CC#CC(=O)N1CCC[C@H]1c1nc(-c2ccc(C(=O)Nc3ccccn3)cc2)c2c(N)nccn12 — inhibition (enzyme activity, inhibitor; 1 µM): 25%
C#Cc1cc(-c2cc(Nc3nc(N[C@@H](C)c4ccc(F)cn4)ncc3Cl)n[nH]2)ccc1C=O — inhibition (enzyme activity, inhibitor; 0.2 µM): 48.8%
CCCCC(=O)Nc1ccc(-c2ccc3ncn(CCC)c(=O)c3c2)cn1 — remaining binding (binding, competition with immobilised ligand; 0.5 µM): 100%
Cc1cc(O)c(-c2ccc([C@@H](C)CN(C)C)cc2)c2c1[nH]c(=O)c1sccc12 — inhibition (enzyme activity, inhibitor; 0.1 µM): 0.395%
C1=C/COCc2cc(ccc2OCCN2CCCC2)Nc2nccc(n2)-c2cccc(c2)COC/1 — remaining binding (binding; 0.1 µM): 53%
